Source: article PMC6260118 (Thrombosis and Haemostasis, 2017)
Like-named read-outs stand apart in the source and are kept apart here.

How the values were obtained:
[1] = Pharmacokinetics of ciraparantag and metabolite BAP in serum/plasma and urine; assay type: in vivo, human; settings: for dose proportionality of pharmacokinetics: based on Cmax and t½, 5-300 mg
Outline: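 Healthy non-smoking adults aged 18–65 received single escalating doses of test compound from 5 to 300 mg. Each dose was a sterile aqueous solution given by slow IV injection into an indwelling catheter, alone and, after at least four days' washout, about 3 h after oral edoxaban 60 mg. Parent compound and its piperazine metabolite were measured in serum/plasma and in urine pooled over the first 24 h.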

plasma proteins = settings: cited from earlier work
[2] = system: edoxaban-induced anticoagulation; assay: Thromboelastography reaction time; assay type: in vivo, human; settings: within cohorts and across escalating dose cohorts
Outline: (§1)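 Whole blood was tested serially by point-of-care prothrombin time and by thromboelastography reaction time. Subjects were healthy volunteers in escalating-dose cohorts of 8 active and 2 placebo. They received single slow IV test compound or saline about 3 h after a single 60 mg oral dose of edoxaban.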

[3] = system: edoxaban-induced anticoagulation; assay: Whole blood point-of-care prothrombin time; assay type: in vivo, human; settings: within cohorts and across escalating dose cohorts
Outline: as §1

[4] = system: hepatic cytochrome enzymes or membrane transporters; settings: cited from earlier work
[5] = cited from earlier work
[6] = system: anticoagulant-induced bleeding; settings: pre-clinical animal models of anticoagulant-induced bleeding; cited from earlier work
[7] = Phase I safety and tolerability, adverse events; assay type: in vivo, human
Outline: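 The trial was a randomised, double-blind, placebo-controlled phase I study with eight cohorts of 10 healthy subjects each, randomised 8:2 to test compound or saline. Single IV doses were given alone and then about 3 h after edoxaban 60 mg orally. Safety was assessed in everyone dosed at least once: adverse events, vital signs, pulse oximetry, ECGs, clinical laboratory tests, fecal occult blood and concomitant medications. Treatment-emergent events were those starting on or after dosing.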

clot fibrin = assay type: in vivo, human
[8] = system: edoxaban-induced anticoagulation; assay: Whole blood clotting time; assay type: in vivo, human
Outline: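 Native whole blood was tested in glass tubes with no activator or anticoagulant, three tubes of 0.5 ml each. Clotting time was read by tilt-tube visual inspection. Testing began in Period 2 of the 50 mg cohort and continued in all later cohorts, and the 25 mg cohort was repeated with it. IV test compound or saline was given about 3 h after edoxaban 60 mg orally, with follow-up to 24 h. Groups were compared by ANOVA with Tukey HSD, p<0.05.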

[9] = ciraparantag arm N=66, number (% of subjects)
[10] = single IV dose 100 to 300 mg following edoxaban 60 mg

Structure (SMILES): NCCCN1CCN(CCCN)CC1 [BAP, 1,4-bis(3-aminopropyl)-piperazine]
- dose proportionality of pharmacokinetics [1]: dose-proportional pharmacokinetics

Structure (SMILES): N=C(N)NCCC[C@H](N)C(=O)NCCCN1CCN(CCCNC(=O)[C@@H](N)CCCNC(=N)N)CC1 [ciraparantag]
- binding to plasma proteins (plasma proteins): no significant binding
- change in mean TEG-R [2]: no change over time
- change in mean PoC-PT [3]: no change over time
- interaction with hepatic cytochrome enzymes or membrane transporters [4]: does not interact substantially
- binding to a selected spectrum of cardiovascular and antiepileptic drugs [5]: no binding
- binding to anticoagulants ([5]; non-covalent hydrogen bonding and charge-charge interactions): binds similarly to the new oral Xa inhibitors, edoxaban, rivaroxaban and apixaban, and to the oral thrombin inhibitor, dabigatran, but not to argatroban or warfarin
- blood loss [6]: reduces blood loss to baseline levels
- dose proportionality of pharmacokinetics [1]: dose-proportional pharmacokinetics
- main elimination route ([1]; healthy subjects): Renal excretion of ciraparantag metabolite
- half-life ([1]; human, serum, iv, 5 mg): ~12 min
- Cmax ([1]; human, serum, iv, 300 mg): ~10600 ng/mL
- Number of subjects who died ([7]; ciraparantag arm N=66): 0
- Number of subjects with SAE ([7]; ciraparantag arm N=66): 0
- Number of AEs ([7]; ciraparantag arm N=66, all single IV doses, Periods 1 and 2): 204
- Number of AEs per subject: 0 [7, 9]: 17 (25.8 %)
- Number of AEs per subject: 1 [7, 9]: 10 (15.2 %)
- Number of AEs per subject: 2–3 [7, 9]: 16 (24.2 %)
- Number of AEs per subject: 4–5 [7, 9]: 9 (13.6 %)
- Number of AEs per subject: >5 [7, 9]: 14 (21.2 %)
- Number of subjects with AE [7, 9]: 49 (74.2 %)
- Number of subjects with AE related to Ciraparantag/Placebo [7, 9]: 36 (54.5 %)
- Number of subjects with AE related to edoxaban [7, 9]: 5 (7.6 %)
- Number of subjects with AE related to study drug [7, 9]: 38 (57.6 %)
- Number of subjects with TEAE [7, 9]: 49 (74.2 %)
- Changes in blood counts, blood chemistries (electrolytes, bilirubin, hepatic enzymes) or electrocardiograms ([7]; healthy subjects, single IV doses 5-300 mg): no significant changes
- mean fibrin diameter (clot fibrin; 25 mg ciraparantag after edoxaban 60 mg, partial reversal): ~200 nm
- mean fibrin diameter (clot fibrin; 100 mg ciraparantag after edoxaban 60 mg, full reversal): ~250 nm
- mean fibrin diameter (clot fibrin; 300 mg ciraparantag after edoxaban 60 mg, full reversal): ~250 nm
- time to restoration of fibrin strands to baseline levels (clot fibrin; single i.v. dose of 100 mg ciraparantag after edoxaban): ≤ 30 min
- reversal of edoxaban-induced anticoagulation (WBCT) within 10 min ([8]; 50 mg ciraparantag IV after edoxaban 60 mg): Significant reversal
- reversal of edoxaban-induced anticoagulation (WBCT) ([8]; 100–300 mg ciraparantag IV (Cohorts 5 to 7) after edoxaban 60 mg): essentially full reversal
- effect on WBCT ([8]; ciraparantag in the absence of edoxaban): no effect
- duration of reversal of anticoagulation [8, 10]: at least 24 hours
- time to full reversal of anticoagulation [8, 10]: ≤ 10 min
- anticoagulation above baseline ([8]; within 30 min of injection, after therapeutic dose of edoxaban): less than 10%

Structure (SMILES): CN1CCc2nc(C(=O)N[C@@H]3C[C@@H](C(=O)N(C)C)CC[C@@H]3NC(=O)C(=O)Nc3ccc(Cl)cn3)sc2C1 [edoxaban, reference compound]
- mean fibrin diameter (clot fibrin; edoxaban anticoagulation without reversal, native state ∼250 nm): ~125 nm
- effect on WBCT ([8]; edoxaban 60 mg oral): significant elevation
